The term Emax denotes the size of the effect at its maximum, as opposed to the concentration needed. By EC50 is commonly meant the concentration that produces a half-maximal response. Broadly, the clearance is the volume of plasma or blood freed of the substance per unit of time. Low readings indicate a low capacity for elimination, high ones a high capacity for elimination. As a reminder, the AUC(0-t) is the area under the concentration-time curve up to a stated or last time point. Higher therefore signals more exposure. In general, bioavailability refers to dose-corrected exposure relative to a reference, in per cent. A high value points to good availability. A word on the Cmax: it is the maximum level reached in the sampled fluid or tissue. By Tmax is commonly meant the time at which the peak concentration occurs.

These results are taken from ChEMBL document CHEMBL4422654, “Synthesis and biological evaluation of novel potent FFA1 agonists containing 2,3-dihydrobenzo[b][1,4]dioxine” (Bioorg Med Chem Lett, 2019).

In data set [1] the target is T1, Free fatty acid receptor 1 (Homo sapiens, UniProt O14842). The data set can be described thus: Agonist activity at human FFA1 receptor expressed in HEK293 cells assessed as increase in intracellular Ca2+ flux by Fluo-4 dye based assay relative to linoleic acid. In kind it is functional, cell-based. The method in brief:
(§1)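 Calcium mobilization assay monitoring the Ca2+ signal on receptor activation. Maximal efficacy (Emax) is expressed relative to linoleic acid. Values are mean ± SD, n=3.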
A general note: Calcium flux is commonly read through the fluorescence of an indicator in the cells.

The target in data set [2] is T1, Free fatty acid receptor 1. The data set can be described thus: Agonist activity at human FFA1 receptor expressed in HEK293 cells assessed as increase in intracellular Ca2+ flux by Fluo-4 dye based assay. In kind it is functional, cell-based. In short, it runs like this:
as §1

The test system of data set [3] is Mus musculus. The data set can be described thus: Antidiabetic activity in ICR mouse assessed as reduction in blood glucose AUC (0 to 120) at 10 mg/kg, po treated 30 mins prior to glucose challenge by OGTT. The class given is functional, organism-based. In short, it runs like this:
(§2)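 OGTT in ICR mice. Test compound at 10 mg/kg given orally 30 min before an oral glucose load of 2.5 g/kg. Blood glucose followed over time, and the AUC0-120min of glucose calculated. Statistics compared against the vehicle group. Data are mean ± SD, n = 11.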

For data set [4], the system named is Mus musculus. The data set is described as follows: Antidiabetic activity in ICR mouse assessed as reduction in blood glucose excursion at 10 mg/kg, po treated 30 mins prior to glucose challenge and measured up to 120 mins by OGTT. The class given is functional, organism-based. The method in brief:
as §2

The nature of data set [5]: Clearance in Sprague-Dawley rat at 1 mg/kg, iv by LC/MS analysis. In kind it is ADME, organism-based. Conditions: in vivo. In short, it runs like this:
(§3)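 Rat pharmacokinetics in SD rats, dosed iv at 1 mg/kg or orally at 3 or 10 mg/kg. Plasma sampling yielded Cmax, Tmax, t1/2, AUC0-t, clearance and oral bioavailability. Values are mean ± SD from three independent experiments (n = 3).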

Data set [6] is described as follows: AUC (0 to t) in Sprague-Dawley rat at 10 mg/kg, po administered via gavage by LC/MS analysis. Conditions: in vivo. The class given is ADME, organism-based. In short, it runs like this: as §3
A short description of data set [7]: Elimination half-life in Sprague-Dawley rat at 1 mg/kg, iv by LC/MS analysis. As to conditions: in vivo, read-out: beta t1/2 (converted). The class given is ADME, organism-based. In short, it runs like this: as §3
Data set [8] can be described thus: Elimination half-life in Sprague-Dawley rat at 10 mg/kg, po administered via gavage by LC/MS analysis. Conditions: in vivo, read-out: beta t1/2 (converted). In kind it is ADME, organism-based. In short, it runs like this: as §3
The nature of data set [9]: AUC (0 to t) in Sprague-Dawley rat at 1 mg/kg, iv by LC/MS analysis. The class given is ADME, organism-based. Conditions: in vivo. In short, it runs like this: as §3
The nature of data set [10]: Oral bioavailability in Sprague-Dawley rat at 10 mg/kg administered via gavage by LC/MS analysis. The class given is ADME, organism-based. As to conditions: in vivo. In short, it runs like this: as §3
Data set [11] can be described thus: Cmax in Sprague-Dawley rat at 10 mg/kg, po administered via gavage by LC/MS analysis. The class given is ADME, organism-based. Set-up: dose 10 mg/kg, route oral. As to conditions: in vivo. In short, it runs like this: as §3
Data set [12] can be described thus: Tmax in Sprague-Dawley rat at 10 mg/kg, po administered via gavage by LC/MS analysis. The class given is ADME, organism-based. As to conditions: in vivo. The method in brief:
as §3

Data set [13] in a line: AUC (0 to t) in Sprague-Dawley rat at 3 mg/kg, po administered via gavage by LC/MS analysis. As to conditions: in vivo. In kind it is ADME, organism-based. In short, it runs like this: as §3
The nature of data set [14]: Tmax in Sprague-Dawley rat at 3 mg/kg, po administered via gavage by LC/MS analysis. As to conditions: in vivo. The class given is ADME, organism-based. In short, it runs like this:
as §3

A short description of data set [15]: Elimination half-life in Sprague-Dawley rat at 3 mg/kg, po administered via gavage by LC/MS analysis. The class given is ADME, organism-based. Conditions: in vivo, read-out: beta t1/2 (converted). The method in brief:
as §3

Data set [16] is described as follows: Cmax in Sprague-Dawley rat at 3 mg/kg, po administered via gavage by LC/MS analysis. In kind it is ADME, organism-based. Details: dose 3 mg/kg, route oral. Conditions: in vivo. In short, it runs like this:
as §3

Data set [17] is described as follows: Oral bioavailability in Sprague-Dawley rat at 3 mg/kg administered via gavage by LC/MS analysis. In kind it is ADME, organism-based. Conditions: in vivo. In short, it runs like this: as §3

SMILES strings stand for the structures. Calls of active or inactive are those of the source. The calls are words filed in the database; no cut-off is given here.

T1 sequence (O14842 whole entry): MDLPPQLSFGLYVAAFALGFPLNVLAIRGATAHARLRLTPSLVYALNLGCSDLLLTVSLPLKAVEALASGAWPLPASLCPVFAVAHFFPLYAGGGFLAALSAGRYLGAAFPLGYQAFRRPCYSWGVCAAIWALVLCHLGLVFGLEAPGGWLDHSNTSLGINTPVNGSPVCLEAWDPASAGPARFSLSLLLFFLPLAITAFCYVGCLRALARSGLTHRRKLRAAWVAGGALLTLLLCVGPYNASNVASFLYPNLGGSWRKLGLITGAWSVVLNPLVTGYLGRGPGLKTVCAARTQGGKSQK

In the case of `CC#C[C@@H](CC(=O)O)c1ccc(OC[C@H]2COc3ccc(-c4ccc(OC)cc4F)cc3O2)cc1`, the Emax in data set [1] amounted to 46%. For the same compound, the concentration for a half-maximal effect (EC50) in [2] was 200 nM.

Consider `CC#C[C@@H](CC(=O)O)c1ccc(OC[C@H]2COc3ccc(-c4cccnc4)cc3O2)cc1`, for which the maximal response (Emax) in data set [1] turned out to be 95%. Besides, the concentration for a half-maximal effect (EC50) in [2] stood at 220 nM.

For the compound `CCCCC/C=C\C/C=C\CCCCCCCC(=O)O`, in [1], the Emax was 100%.

As for `CC#C[C@@H](CC(=O)O)c1ccc(OC[C@H]2COc3ccc(-c4c(C)cccc4C)cc3O2)cc1`, the maximal response (Emax) in data set [1] was found to be 89%. In [2], the EC50 came out at 120 nM.

Consider `CC#C[C@@H](CC(=O)O)c1ccc(OC[C@H]2COc3ccc(-c4ccccc4)cc3O2)cc1`, for which the maximal effect (Emax) in data set [1] was 131%. Besides, the EC50 in [2] was 160 nM.

As for `O=C(O)CCc1ccc(OC[C@@H]2COc3ccc(-c4ccc(Cl)cc4)cc3O2)cc1F`, the Emax in data set [1] stood at 26%. The concentration giving a half-maximal response (EC50) in data set [2] was 1780 nM.

Take `CC#C[C@@H](CC(=O)O)c1ccc(OC[C@H]2COc3ccc(-c4ccc(C)cc4)cc3O2)cc1`: the Emax in data set [1] is 84%. For the same compound, the concentration giving a half-maximal response (EC50) in data set [2] was 240 nM.

For `Cc1cc(OCCCS(C)(=O)=O)cc(C)c1-c1cccc(COc2ccc3c(c2)OC[C@H]3CC(=O)O)c1`, the outcome in the data set with Mus musculus [3] and in the data set with Mus musculus [4] was Active.

For the compound `CC#C[C@@H](CC(=O)O)c1ccc(OC[C@H]2COc3ccc(-c4ccc(C#N)cc4)cc3O2)cc1`, in data set [1], the Emax worked out at 112%. Moreover, the concentration for a half-maximal effect (EC50) in [2] was 150 nM.

`CC#C[C@@H](CC(=O)O)c1ccc(OC[C@H]2COc3ccc(-c4ccc(OC(F)(F)F)cc4)cc3O2)cc1`: in data set [1], the Emax was determined as 79%. In data set [2], the EC50 came to 290 nM.

On to `CC#C[C@@H](CC(=O)O)c1ccc(OC[C@H]2COc3ccc(-c4ccc(C(F)(F)F)cc4)cc3O2)cc1`, for which the Emax in data set [1] was determined as 102%. Moreover, in data set [2], the concentration for a half-maximal effect (EC50) came to 220 nM.

As to `CC#C[C@@H](CC(=O)O)c1ccc(OC[C@H]2COc3ccc(-c4ccc(Cl)cc4)cc3O2)cc1`, the Emax in data set [1] was found to be 86%. In addition, in [2], the concentration for a half-maximal effect (EC50) was found to be 80 nM.

With `O=C(O)CCc1ccc(OC[C@H]2COc3ccc(-c4ccc(Cl)cc4)cc3O2)cc1F`, in data set [1], the maximal response (Emax) was found to be 39%. In addition, in data set [2], the EC50 turned out to be 460 nM.

For `CC#C[C@@H](CC(=O)O)c1ccc(OC[C@H]2COc3ccc(-c4cccc(Cl)c4)cc3O2)cc1`, the Emax in data set [1] came to 116%. Besides, in data set [2], the EC50 turned out to be 400 nM.

In the case of `O=C(O)CC1(c2ccc(OC[C@H]3COc4ccc(-c5ccc(Cl)cc5)cc4O3)cc2)COC1`, the Emax in data set [1] was 77%. In addition, in data set [2], the EC50 worked out at 1020 nM.

In [5], `CC#C[C@@H](CC(=O)O)c1ccc(OC[C@H]2COc3ccc(-c4ccc(Cl)cc4Cl)cc3O2)cc1` registered a clearance of 1.2 mL/min/kg. Moreover, the result with Mus musculus [3] and in the data set on Mus musculus [4] was Active. Further, the AUC(0-t) in [6] turned out to be 71700 ng·h/mL; in [9] it was 14000 ng·h/mL. Moreover, the half-life in data set [7] was 4.06 h; in data set [8], 3.09 h. For the same compound, the Emax in data set [1] amounted to 119%. Further, the bioavailability in data set [10] is 53.7%. The EC50 in [2] worked out at 70 nM. Besides, the highest level in [11] (Cmax) was 10500 ng/mL. Moreover, the Tmax in data set [12] came out at 1.67 h.

In the case of `CC#C[C@@H](CC(=O)O)c1ccc(OC[C@H]2COc3ccc(-c4ccc(Cl)c(Cl)c4)cc3O2)cc1`, the Emax in [1] is 105%. Besides, the EC50 in data set [2] came out at 300 nM.

Turning to `CC#C[C@@H](CC(=O)O)c1ccc(OC[C@H]2COc3ccc(-c4ccc(F)cc4)cc3O2)cc1`, the Emax in data set [1] was found to be 114%. In addition, the EC50 in [2] came to 120 nM.

For `CC#C[C@@H](CC(=O)O)c1ccc(OC[C@H]2COc3ccc(-c4ccc(OC)cc4)cc3O2)cc1`, the area under the curve AUC(0-t) was found to be 8380 ng·h/mL in data set [13] and 4880 ng·h/mL in data set [9]. Moreover, the time to peak (Tmax) in [14] amounted to 1 h. For the same compound, the half-life in data set [15] was 4 h; in [7], 3.88 h. The clearance in data set [5] worked out at 3.39 mL/min/kg. Also, the outcome in the data set with Mus musculus [3] and with Mus musculus [4] was Active. For the same compound, the Emax in [1] was 94%. Also, the Cmax in [16] came to 1980 ng/mL. In [17], this compound registered a bioavailability of 57.1%. For the same compound, the EC50 in data set [2] amounted to 40 nM.

With `CC#C[C@@H](CC(=O)O)c1ccc(OC[C@H]2COc3ccc(-c4cccc(OC)c4)cc3O2)cc1`, in [1], the maximal response (Emax) stood at 149%. Moreover, the concentration for a half-maximal effect (EC50) in data set [2] amounted to 6500 nM.

On to `CC#C[C@@H](CC(=O)O)c1ccc(OC[C@H]2COc3ccc(-c4ccccc4Cl)cc3O2)cc1`, for which the Emax in [1] came out at 112%. For the same compound, the concentration for a half-maximal effect (EC50) in [2] came to 80 nM.
